A selection: hits, their analogues and other compounds. The true share with any hit is near 1.2%.
Diaphorase inh – inhibits diaphorase or chemically oxidizes, flagging diaphorase assay artifacts; inhibition, % at 20 µM; diaphorase resazurin-to-resorufin fluorescence, NADH, 16 min; bacterial (C. kluyveri) enzyme, not human; 0.69% of 190,000 active; AID 1217;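 active = primary screen inhibition at 20 µM above a set limit, cut at about 50% in these data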;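 also: plate controls were DMSO with full reaction for no effect and wells lacking NADH for full effect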
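Detection: fluorescence of resorufin formed from resazurin, Ex 544/Em 590 nm; test system: Clostridium kluyveri diaphorase enzyme; amount: 0.14 U/mL diaphorase, enzyme working solution; times: 16-min room-temperature incubation before reading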
HKDC1 inh – HKDC1 (human) hexokinase inhibition; Q2TB90; inhibition, % at 20 µM; AID 493160; recombinant HKDC1, G6PDH/diaphorase resazurin coupled fluorescence; 0.16% of 340,000 active;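 active = inhibition above about 35% when tested at 20 µM, limit read from the data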;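 also: plate controls were DMSO wells with enzyme for no effect and DMSO wells lacking enzyme for full effect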
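Material – in-house recombinant HK5 (HKDC1) enzyme · Quantity – HKDC1 at 5 µg/mL · Buffer or medium – pH 8.0 Tris buffer with 10 mM MgCl2 · Reagent – glucose with 1 mM ATP · Dosing – single 20 µM dose · Times – reaction time 90 min, room temperature, protected from light · Technique – resorufin fluorescence at 613 nm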
Diaphorase act – counter-screen for diaphorase-based assays: diaphorase activators and chemical reducers. AID 1229. Diaphorase/resazurin coupled assay, resorufin fluorescence, 16 min; stronger effect = higher value; 1 = vehicle wells, 0 = NADH-free wells. 0.005% of 190,000 active. activation factor at 20 µM;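 active = diaphorase activity raised at least twofold by the compound at 20 µM; inactive = activation factor below 2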
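System – purified diaphorase enzyme from Clostridium kluyveri · Input – enzyme 0.07 U/mL final · Also added – final NADH 0.114 mM, resazurin 0.1 mM · Measured by – fluorescence of resorufin, 544 nm excitation, 590 nm emission · Timing – 16 min enzyme reaction, ambient temperature · Measure – resorufin increase flagging diaphorase activators or reducers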
PfG6PD inh – PfG6PD (Plasmodium falciparum) enzyme inhibition; PfGluPho enzyme, NADPH resazurin-diaphorase fluorescence; inhibition, % at 20 µM; 0.78% of 350,000 active; AID 504690;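 active = inhibition reaching at least a set limit at 20 µM in the primary screen, cut at about 59% in these data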;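 also: 0% = DMSO wells with substrate and 100% = DMSO wells lacking glucose-6-phosphate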
G6PDH counter – inhibits Leuconostoc G6PDH, flagging false hits in G6PDH-based assays. Purified L. mesenteroides G6PDH, diaphorase/resazurin coupled fluorescence, 45 min. inhibition, % at 5 µM. 0.12% of 200,000 active. AID 1020; in the data active = inhibition above about 50%
* marks the source's active call; other numbers are inactive results; · = no result shown.

SMILES	Diaphorase inh	HKDC1 inh	Diaphorase act	PfG6PD inh	G6PDH counter
CN1C(=O)NC(=O)/C(=C/c2ccc([N+](=O)[O-])s2)C1=O	·	5	·	81*	·
O=S(=O)(c1cccc(C(F)(F)F)c1)N1Cc2ccccc2-n2nncc2C1	·	·	·	13	·
S=C(NCCc1ccccc1)N1Cc2ccccc2-n2nncc2C1	·	·	·	13	·
C[C@@]1(CO)[C@H](O)CC[C@@]2(C)[C@H]1CC[C@H]1C[C@@H]3C[C@@]12CC[C@]3(O)CO	2	·	1	·	54*
Cc1nc2ccccc2c(=O)n1-c1ccc(Cl)cc1[N+](=O)[O-]	77*	-23	0.2	-42	8
Cc1cc2c(C(C)C)c(O)c(O)c(C=O)c2c(O)c1-c1c(C)cc2c(C(C)C)c(O)c(O)c(C=O)c2c1O	64*	·	0.4	·	28
CC1=NN(c2ccccc2)C(=O)C1/C=C1/C(=O)NC(=O)N(c2cccc(C)c2)C1=O (stereo unspecified)	25	·	0.8	·	-3
COc1ccc(OC)c(N2C(=O)NC(=O)/C(=C\c3ccc([N+](=O)[O-])s3)C2=O)c1	23	12	0.8	51	6
COc1ccc(CCNC(=O)c2c(N)n(CCN3CCOCC3)c3nc4ccccc4nc23)cc1	59*	2	0.4	17	-37
O=C(NC1(C(F)(F)F)Oc2ccc(Cl)cc2O1)N1CCC2(CC1)OCCO2 (stereo unspecified)	52*	6	0.5	7	44
N/C(=N\N=C/c1ccc(-c2ccc(O)c(C(=O)O)c2)o1)N[N+](=O)[O-]	57*	16	0.4	-10	3
CN(C)C(=S)SSC(=S)N(C)C	23	-12	0.8	95*	5
COc1ccc(OC(=O)N(C)C[C@H]2OCc3cnnn3CCCC(=O)N([C@H](C)CO)C[C@@H]2C)cc1	·	·	·	-1	·
O=[N+]([O-])c1ccc(N2CCOCC2)c2c1no[n+]2[O-]	·	·	·	18	·
CN1C(=O)/C(=C\c2ccc(Br)s2)C(=O)NC1=S	·	13	·	60*	·
Cn1ncnc2c(=O)n(C)c(=O)nc1-2	56*	69*	0.4	122*	72*
CCOP1(=S)Oc2cc3c(cc2C(C(=O)OC)(C(F)(F)F)O1)OCO3 (stereo unspecified)	6	2	0.9	64*	3
c1ccc(C2(NC3=NCCO3)CCCCC2)cc1	·	·	·	-19	·
CN1C(=O)NC(=O)/C(=C/c2ccc([N+](=O)[O-])o2)C1=O	·	9	·	42	·
O=C(c1cc(Cl)cc(Cl)c1)N1Cc2ccccc2-n2nncc2C1	·	·	·	4	·
CC(C)CN1Cc2ccccc2-n2nncc2C1	·	·	·	-9	·
O=C1NC(=O)N(c2ccccc2)C(=O)/C1=C\c1ccc([N+](=O)[O-])s1	·	2	·	81*	·
CCOc1ccc(N2C(=O)/C(=C/c3ccco3)C(=O)NC2=S)cc1	·	81*	·	33	·
O=C(O)c1ccc2c(c1)C1C(Cl)C(Sc3ccccc3[N+](=O)[O-])CC1C(c1cccc([N+](=O)[O-])c1)N2 (stereo unspecified)	66*	9	0.3	46	9
CCN(CC)C(=O)c1ccc2c(c1)C1C(Cl)C(Sc3ccccc3[N+](=O)[O-])CC1C(C(=O)O)N2 (stereo unspecified)	·	12	·	35	·
SMILES	Diaphorase inh	HKDC1 inh	Diaphorase act	PfG6PD inh	G6PDH counter
O=S(=O)(c1ccccc1)N1Cc2ccccc2-n2nncc2C1	·	·	·	-5	·
C[C@]12CC[C@@H](O)CC1=CC(=O)C1C2CC[C@]2(C)C(=O)[C@H](O)CC12 (stereo partly specified)	·	·	·	-13	·
O=C(NC1(C(F)(F)F)Oc2ccccc2O1)N1CCC2(CC1)OCCO2	41	5	0.6	33	24
COc1c(O)cc2c(c1OC)-c1ccc(SC)c(=O)cc1C(NC(C)=O)CC2 (stereo unspecified)	·	-7	·	23	·
CN1OC[C@@H]2CN[C@H](c3ccc(Br)cc3)C[C@@H]21	·	·	·	-2	·
O=C(O)c1cccc2c1NC(c1cccc([N+](=O)[O-])c1)C1CC(Sc3ccccc3[N+](=O)[O-])C(Cl)C21 (stereo unspecified)	94*	8	0.1	12	14

Bioassay records from PubChem BioAssay.
